Shown are actives, neighbours in structure and some others; about 4.3% of the full set was active somewhere.
Rtt109 HAT inh = blocks Candida albicans Rtt109/Vps75 acetyltransferase activity; AID 540336; purified Rtt109/Vps75, ThioGlo CoA-SH fluorescence, 4 h; inhibition, % at 34.9 µM; 330,000 compounds, 0.16% hits; Q5AAJ8;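 active = inhibition of at least 50% in every replicate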
Target sequence (Q5AAJ8 whole entry, looked up): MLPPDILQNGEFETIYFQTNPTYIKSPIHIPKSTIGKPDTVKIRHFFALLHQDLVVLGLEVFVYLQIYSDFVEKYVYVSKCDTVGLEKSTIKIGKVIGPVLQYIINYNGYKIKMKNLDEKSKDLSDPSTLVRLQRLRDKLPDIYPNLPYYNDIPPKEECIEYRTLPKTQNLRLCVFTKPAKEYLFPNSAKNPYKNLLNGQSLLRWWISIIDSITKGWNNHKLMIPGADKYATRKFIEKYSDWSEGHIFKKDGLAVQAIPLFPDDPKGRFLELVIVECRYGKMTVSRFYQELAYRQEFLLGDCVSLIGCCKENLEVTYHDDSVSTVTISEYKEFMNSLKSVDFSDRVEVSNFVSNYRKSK
CAL PDZ FP-1 = CAL PDZ (human) peptide binding inhibition; AID 602252; 300,000 compounds, 0.92% hits; purified CAL PDZ, TMR-peptide fluorescence polarization, 1 h; inhibition, % at 24.9 µM; Q9HD26;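 active = mean inhibition of at least 30% with at least half of replicates also reaching 30%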;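 note: 0% = DMSO neutral control and 100% = excess unlabeled competitor peptide PRC23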
CAL PDZ FP-2 = human CAL PDZ-peptide interaction inhibition. 330,000 compounds, 0.02% hits. inhibition, % at 20 µM. purified CAL PDZ, TMR-peptide fluorescence polarization, 1 h;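 active = highest replicate inhibition of at least 40%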;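 note: plate controls were DMSO neutral control wells for no effect and unlabeled competitor peptide control wells for full effect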
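Material: tagged CAL PDZ domain; buffer or medium: 25 mM sodium phosphate pH 7.4, 150 mM NaCl, TCEP, IgG, Thesit; compound dosing: single point, 20 µM; schedule: 1 h incubation at room temperature before polarization reading; measured by: FP readout, S and P plane fluorescence; read-out basis: percent inhibition from loss of millipolarization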
Dyrk1A ADPGlo = inhibitors of rat Dyrk1A kinase; ADP-Glo luminescence, NFATc1 peptide; AID 504441; 310,000 compounds, 0.43% hits; Q63470; inhibition, % at 12.5 µM; in the data active = inhibition above about 50%;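 note: plate controls were vehicle with enzyme for no effect and no enzyme for full effect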
ALR inh = human ALR oxidase inhibition via reduced H2O2. P55789. purified ALR, DTT oxidation, H2O2 HRP-luminol luminescence. inhibition, % (no concentration beside the values). 290,000 compounds, 3.8% hits. AID 485317;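 active = mean replicate inhibition above about 79%, with every replicate also reaching it, limit read from the data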
Target sequence (P55789 whole entry, looked up): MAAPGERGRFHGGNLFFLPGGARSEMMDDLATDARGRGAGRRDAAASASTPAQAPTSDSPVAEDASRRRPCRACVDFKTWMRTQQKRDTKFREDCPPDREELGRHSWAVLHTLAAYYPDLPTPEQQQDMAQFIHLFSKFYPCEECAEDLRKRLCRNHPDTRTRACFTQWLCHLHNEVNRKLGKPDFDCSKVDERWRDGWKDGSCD
* hit, by the source's call.

How did CN(C)CCn1c2c(c(SCC(=O)Nc3ccc4c(c3)OCCO4)nc1=O)CCC2 do in these assays?
Rtt109 HAT inh: -2.6; CAL PDZ FP-2: -0.8; ALR inh: 97.5*

Results for COc1cccc(-c2nc(SCC(=O)Nc3nc(-c4ccccc4)c(C)s3)[nH]c(=O)c2C#N)c1 ?
Rtt109 HAT inh: -4.7; CAL PDZ FP-1: 1.8; CAL PDZ FP-2: -2.3; Dyrk1A ADPGlo: 0.6; ALR inh: 98.6*

How did COc1ccc(-c2nc(CN3CCC(C(=O)NC4CCN(Cc5ccccc5)CC4)CC3)c(C)o2)cc1OC do in these assays?
Rtt109 HAT inh: -0.1; CAL PDZ FP-1: -2.7; CAL PDZ FP-2: -3.2; Dyrk1A ADPGlo: -4.7; ALR inh: 43.1

What do the screens show for `CN(C)CCn1c2c(c(SCC(=O)Nc3ccc4c(c3)OCCO4)nc1=O)CCCC2`?
Rtt109 HAT inh: -2.1; CAL PDZ FP-1: -0.9; CAL PDZ FP-2: -0.8; Dyrk1A ADPGlo: 3.3; ALR inh: 96.8*

What do the screens show for `COc1ccc(N(C)C(=S)Nc2ccc3nc(C)c(C)nc3c2)cc1`?
Rtt109 HAT inh: -5.5; CAL PDZ FP-1: -4.3; CAL PDZ FP-2: -1.2; Dyrk1A ADPGlo: -1.4; ALR inh: 98.2*

How did COc1ccc(-n2c(Cc3cc(=O)[nH]c(=O)[nH]3)nnc2SCC(=O)N2CCC(C)CC2)cc1 do in these assays?
Rtt109 HAT inh: -16.9; CAL PDZ FP-1: 1.6; CAL PDZ FP-2: -0.1; Dyrk1A ADPGlo: -5.6; ALR inh: -5.0

What do the screens show for `CCOC(=O)C1(CCOC)CCN(C(=O)Cc2ccc3ccccc3c2)CC1`?
Rtt109 HAT inh: -5.1; CAL PDZ FP-1: -2.4; CAL PDZ FP-2: -0.8; Dyrk1A ADPGlo: 4.4; ALR inh: 0.2

Results for CCOC(=O)C1CCN(c2c(NCCN(CC)c3ccccc3)c(=O)c2=O)CC1 ?
Rtt109 HAT inh: -7.1; CAL PDZ FP-1: 54.2*; CAL PDZ FP-2: 0.0; Dyrk1A ADPGlo: -2.5; ALR inh: 97.7*

What do the screens show for `CC1(C)CN(c2ccccc2)N(C(=O)c2ccc(C#N)cc2)C1=O`?
Rtt109 HAT inh: -8.0; CAL PDZ FP-2: -0.8; Dyrk1A ADPGlo: 7.5; ALR inh: 84.7*

What do the screens show for `NC(=O)c1ccccc1N1CCCCC1`?
Rtt109 HAT inh: -0.9; CAL PDZ FP-1: -3.4; CAL PDZ FP-2: 0.2; Dyrk1A ADPGlo: -1.8; ALR inh: 4.2

How did Cc1ccccc1N(C(=O)CNC(=O)c1ccco1)C(C(=O)NC1CCCCC1)c1cccnc1 (stereo not drawn) do in these assays?
Rtt109 HAT inh: -7.3; CAL PDZ FP-1: -1.9; CAL PDZ FP-2: -0.5; Dyrk1A ADPGlo: -1.8

What do the screens show for `COc1ccc(CCN2C(=O)CC(NNC(=O)c3cccc(O)c3)C2=O)cc1` (stereo not drawn)?
Rtt109 HAT inh: -2.7; CAL PDZ FP-1: 1.7; CAL PDZ FP-2: 0.6; Dyrk1A ADPGlo: 16.5; ALR inh: 95.0*

How did O=C1C2CCCCN2C(=O)N1CCCN1CCN(c2ccc(F)cc2)CC1 (stereo not drawn) do in these assays?
Rtt109 HAT inh: 0.2; CAL PDZ FP-1: -2.5; CAL PDZ FP-2: 0.0; ALR inh: 70.0

What do the screens show for `CN(C)c1ccc(CNc2ccccn2)cc1`?
Rtt109 HAT inh: -5.3; CAL PDZ FP-1: 3.4; CAL PDZ FP-2: 0.1; Dyrk1A ADPGlo: -5.6; ALR inh: 98.1*

How did COC(=O)c1nnn(-c2ccsc2C(=O)OC)c1C(=O)OC do in these assays?
Rtt109 HAT inh: -6.3; CAL PDZ FP-1: -3.5; CAL PDZ FP-2: 2.6; ALR inh: 1.7

What do the screens show for `CCOC(=O)N1CCN(CCC(=O)Nc2cccc(Cl)c2C)CC1`?
Rtt109 HAT inh: -0.6; CAL PDZ FP-1: 0.6; CAL PDZ FP-2: -1.2

What do the screens show for `COc1ccccc1C(=O)NC(=O)CSc1nncn1C`?
Rtt109 HAT inh: 0.9; CAL PDZ FP-1: -3.5; CAL PDZ FP-2: -0.8; Dyrk1A ADPGlo: 5.0; ALR inh: -3.5

How did Cc1cccc(C)c1OCC(=O)N(Cc1ccc(N(C)C)cc1)C1CCS(=O)(=O)C1 (stereo not drawn) do in these assays?
Rtt109 HAT inh: 21.3; CAL PDZ FP-1: 76.4*; CAL PDZ FP-2: 0.2; ALR inh: 27.3

Results for CCCn1cnc2cc(NCc3ccc(Br)cc3)ccc21 ?
Rtt109 HAT inh: -2.7; CAL PDZ FP-1: -0.8; Dyrk1A ADPGlo: -0.6; ALR inh: 44.2

Results for O=C(COC(=O)COc1ccc(Cl)cc1)Nc1ccc2c(c1)OCCO2 ?
Rtt109 HAT inh: -0.3; CAL PDZ FP-2: -3.5; Dyrk1A ADPGlo: -0.7; ALR inh: -1.6

How did Cc1c(C)n(CC(O)CN2CCCCCC2)c2ccccc12 (stereo not drawn) do in these assays?
Rtt109 HAT inh: -15.0; CAL PDZ FP-1: -3.5; CAL PDZ FP-2: 1.1; Dyrk1A ADPGlo: 3.0; ALR inh: 97.5*

How did Cc1c(Cl)cccc1Nc1ccccc1C(=O)O do in these assays?
Rtt109 HAT inh: 11.9; CAL PDZ FP-1: -1.1; CAL PDZ FP-2: 0.2; Dyrk1A ADPGlo: -7.6; ALR inh: 97.9*

How did CN(C)c1ccc(/C=N/NC(=O)c2ccccn2)cc1 do in these assays?
Rtt109 HAT inh: -2.9; CAL PDZ FP-1: 0.3; CAL PDZ FP-2: -0.7; Dyrk1A ADPGlo: 6.7; ALR inh: 87.5*

What do the screens show for `Cc1ccc(-c2c(C(=O)O)c(C(=O)O)c3n2CSC3)cc1`?
Rtt109 HAT inh: -7.5; CAL PDZ FP-1: -1.7; CAL PDZ FP-2: -1.3; Dyrk1A ADPGlo: -5.8; ALR inh: 93.1*

How did O=c1c2ccccc2nc(COc2ccccc2)n1/N=C/c1ccc(O)c(O)c1 do in these assays?
Rtt109 HAT inh: -4.2; CAL PDZ FP-1: -0.8; CAL PDZ FP-2: -1.6; Dyrk1A ADPGlo: 20.3; ALR inh: 97.8*

Results for O=C(c1ccc2c(c1)C(=O)N(Cc1ccco1)C2=O)N1CCOCC1 ?
Rtt109 HAT inh: -3.4; CAL PDZ FP-2: -0.2; Dyrk1A ADPGlo: -2.2; ALR inh: -9.8

How did COc1cc(/C=C2/C(=O)ON=C2C)cc(Cl)c1O do in these assays?
Rtt109 HAT inh: -8.5; CAL PDZ FP-1: 4.2; Dyrk1A ADPGlo: -1.5; ALR inh: 90.8*

What do the screens show for `COc1cc(C(=O)N2CCN(S(=O)(=O)c3cccs3)CC2)cc(OC)c1C`?
Rtt109 HAT inh: -1.4; CAL PDZ FP-1: 57.8*; CAL PDZ FP-2: -0.7; Dyrk1A ADPGlo: -4.5

How did Cc1ccc(NC(=O)CN2C(=O)S/C(=C/c3ccc(-c4cc(C(=O)O)ccc4C)o3)C2=O)cc1C do in these assays?
Rtt109 HAT inh: -8.0; CAL PDZ FP-1: 0.6; CAL PDZ FP-2: -2.3; Dyrk1A ADPGlo: -0.3; ALR inh: -19.7

How did Cc1c(Cl)c([N+](=O)[O-])nn1CC(=O)Nc1c(C)n(C)n(-c2ccccc2)c1=O do in these assays?
Rtt109 HAT inh: -9.1; CAL PDZ FP-1: 53.3*; CAL PDZ FP-2: -0.6; Dyrk1A ADPGlo: 7.6; ALR inh: -6.9

What do the screens show for `CNc1nc(SC)nc2ccsc12`?
Rtt109 HAT inh: -7.1; CAL PDZ FP-1: -3.2; CAL PDZ FP-2: -0.4; Dyrk1A ADPGlo: 10.4; ALR inh: -9.4

Results for Cc1cc(-c2ccccc2)nc2[nH]n(-c3ccccc3)c(=O)c12 ?
CAL PDZ FP-1: -1.3; CAL PDZ FP-2: -2.9; Dyrk1A ADPGlo: -3.2; ALR inh: 99.0*

From PubChem BioAssay
